Measurements from ChEMBL document CHEMBL1130100, “Stabilized analogs of thymopentin. 3. Evaluation of ketomethylene pseudopeptides for antiarthritic properties” (1997).
Where “and” joins values, the source holds several entries; their conditions need not be identical. Identical values can stand only once.

Columns and labels:
Assay type in all cases: functional
Mus musculus [1] = assay: Extent of paw swelling after treatment with thymopentin-5 (TP-5) compound in the Mouse Type II collagen arthritis at a dosage of 1.0 mg/kg on day 44
In short: (§1)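 DBA/1 Lac mice immunized with bovine type II collagen (100 μg) in Freund's complete adjuvant at four to six back sites, then boosted ip (100 μg) on day 21. Dosing was iv in sterile saline every second day from day 19 through day 40, 12 mice per dose. Each hind paw was measured by caliper. Result given as % of untreated swelling after subtracting age-matched normal paw.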

Mus musculus [2] = assay: On set and incidence of arthritis in the Mouse Type II collagen model at 0.5 dose mg/kg on day 40, expressed as number of mice treated out of 12 tested
In short: (§2)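 DBA/1 Lac mice sensitized with bovine type II collagen (100 μg) in Freund's complete adjuvant, ip boost (100 μg) on day 21. Freshly dissolved compound in sterile saline was given iv every second day, day 19 through day 40, groups of 12. A mouse was scored arthritic if erythema or edema was present on any digit, paw or appendage. Incidence reported as number positive of 12.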

Mus musculus [3] = assay: Extent of paw swelling after treatment with thymopentin-5 (TP-5) compound in the Mouse Type II collagen arthritis at 1 mg/kg on day 30.; in short: as §1
Mus musculus [4] = assay: Extent of paw swelling after treatment with thymopentin-5 (TP-5) compound in the Mouse Type II collagen arthritis at a dosage of 1.0 mg/kg on day 40; in short: as §1
Mus musculus [5] = assay: Extent of paw swelling after treatment with thymopentin-5 (TP-5) compound in the Mouse Type II collagen arthritis at a dosage of 1.0 mg/kg on day 37; in short: as §1
Mus musculus [6] = assay: On set and incidence of arthritis in the Mouse Type II collagen model at 0.5 dose mg/kg on day 37, expressed as number of mice treated out of 12 tested; in short: as §2
Mus musculus [7] = assay: On set and incidence of arthritis in the Mouse Type II collagen model at 0.5 dose mg/kg on day 44, expressed as number of mice treated out of 12 tested; in short: as §2
Mus musculus [8] = assay: On set and incidence of arthritis in the Mouse Type II collagen model following 0.5 mg/kg on day 30.; in short: as §2
Mus musculus [9] = assay: Extent of paw swelling after treatment with thymopentin-5 (TP-5) compound in mouse type II collagen arthritis at a dosage of 1.0 mg/kg on day 30; in short: as §1
Mus musculus [10] = assay: On set and incidence of arthritis in the Mouse Type II collagen model at 0.5 dose mg/kg on day 40, expressed as ratio of number treated to that of control; in short: as §2
Mus musculus [11] = assay: On set and incidence of arthritis in the Mouse Type II collagen model at 0.5 dose mg/kg on day 37, expressed as ratio of number treated to that of control; in short: as §2
Mus musculus [12] = assay: On set and incidence of arthritis in the Mouse Type II collagen model at 0.5 dose mg/kg on day 44, expressed as ratio of number treated to that of control; in short: as §2
Mus musculus [13] = assay: On set and incidence of arthritis in the Mouse Type II collagen model at 0.5 dose mg/kg on day 40,expressed as number of mice treated out of 12 tested; in short: as §2
Mus musculus [14] = assay: Extent of paw swelling after treatment with thymopentin-5 (TP-5) compound in the Mouse Type II collagen arthritis at a dosage of 0.001 mg/kg on day 30; in short: as §1
Mus musculus [15] = assay: 68 Extent of paw swelling after treatment with thymopentin-5 (TP-5) compound in the Mouse Type II collagen arthritis at a dosage of 0.001 mg/kg on day 30; in short: as §1
Mus musculus [16] = assay: On set and incidence of arthritis in the Mouse Type II collagen model at 0.5 dose mg/kg on day 30, expressed as ratio of number treated to that of control; in short: as §2
Rattus norvegicus [17] = assay: extent of paw swelling following treatment with the compound in the rat adjuvant arthritis model observed on day 12 at 0.05 mg/kg dose
In short: (§3)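 Rat adjuvant arthritis with iv dosing every second day, starting 2 days before the adjuvant/antigen challenge. Initial doses ranged 0.05 to 0.50 mg/kg, eight rats per dose. Each hind paw was measured by caliper. Swelling minus age-matched normal paw, expressed as % of untreated animals.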

Rattus norvegicus [18] = assay: extent of paw swelling following treatment with the compound in the rat adjuvant arthritis model observed on day 19 at 0.05 mg/kg dose; in short: as §3
Rattus norvegicus [19] = assay: extent of paw swelling following treatment with the compound in the rat adjuvant arthritis model observed on day 16 at 0.05 mg/kg dose; in short: as §3

| SMILES | No. of mice (Mus musculus [6]) | No. of mice (Mus musculus [7]) | No. of mice (Mus musculus [8]; 0.5 mg/kg) | No. of mice (Mus musculus [10]) | No. of mice (Mus musculus [11]) | No. of mice (Mus musculus [12]) | further results |
| --- | --- | --- | --- | --- | --- | --- | --- |
| CC(C)[C@H](NC(=O)[C@H](CC(=O)O)NC(=O)[C@@H]1CCCN1C(=O)[C@@H](N)CCCN=C(N)N)C(=O)C[C@@H](Cc1ccccc1)C(=O)O (stereo in doubt; 1b-B) | 9 | 11 | 6 |  |  |  | Paw swelling (Mus musculus [1]): 53%; No. of mice (Mus musculus [2]): 10; Paw swelling (Mus musculus [3]): 66%; Paw swelling (Mus musculus [4]): 42%; Paw swelling (Mus musculus [5]): 59% |
| CC(C)C(CC(=O)[C@H](CC(=O)O)NC(=O)C(CCCCN)NC(=O)[C@@H](N)CCCN=C(N)N)C(=O)NC(Cc1ccc(O)cc1)C(=O)O (stereo partly specified) |  |  |  | 12 | 11 | 12 | Paw swelling (Mus musculus [9]): 100%; No. of mice (Mus musculus [8]): 8 |
| CCCC[C@H](NC(=O)[C@@H](N)CCCN=C(N)N)C(=O)N[C@@H](CC(=O)O)C(=O)N[C@H](C(=O)C[C@@H](Cc1ccccc1)C(=O)O)C(C)C (stereo in doubt; 1c-B) | 11 | 12 | 8 |  |  |  | Paw swelling (Mus musculus [1]): 100%; No. of mice (Mus musculus [2]): 11 |
| CCCC[C@@H](C(=O)N[C@@H](CC(=O)O)C(=O)N[C@H](C(=O)C[C@H](Cc1ccccc1)C(=O)O)C(C)C)N(C)C(=O)[C@@H](N)CCCN=C(N)N | 7 | 8 |  |  |  |  | No. of mice (Mus musculus [13]): 7; Paw swelling (Mus musculus [14]): 90% and 43%; Paw swelling (Mus musculus [15]): 90%; No. of mice (Mus musculus [8]): 7 |
| CC(C)[C@H](CC(=O)[C@H](CC(=O)O)NC(=O)[C@H](CCCCN)NC(=O)[C@@H](N)CCCN=C(N)N)C(=O)N[C@@H](Cc1ccccc1)C(=O)O (stereo in doubt; 3a-B) |  |  |  | 12 | 11 | 12 | Paw swelling (Mus musculus [9]): 100%; No. of mice (Mus musculus [16]): 8 |
| CCCC[C@@H](C(=O)N[C@@H](CC(=O)O)C(=O)N[C@H](C(=O)C[C@H](C(=O)O)C(C)C)C(C)C)N(C)C(=O)[C@@H](N)CCCN=C(N)N (stereo in doubt; 1m-B) |  |  | 8 | 11 | 11 | 12 | Paw swelling (Rattus norvegicus [17]): 0%; Paw swelling (Mus musculus [3]; 1 mg/kg): 100%; Paw swelling (Rattus norvegicus [18]): 100%; Paw swelling (Rattus norvegicus [19]): 100% |
| CC(CC(=O)[C@H](CC(=O)O)NC(=O)C(CCCCN)NC(=O)[C@@H](N)CCCN=C(N)N)C(=O)NC(Cc1ccccc1)C(=O)O (stereo in doubt; 3e-A) |  |  | 5 | 11 | 9 | 12 | Paw swelling (Mus musculus [9]; 1 mg/kg): 88% and 57% and 73% and 75% |
| CC(CC(=O)[C@H](CC(=O)O)NC(=O)C(CCCCN)NC(=O)[C@@H](N)CCCN=C(N)N)C(=O)NC(Cc1ccccc1)C(=O)O (stereo in doubt; 3e-B) |  |  | 10 | 10 | 11 |  | Paw swelling (Mus musculus [9]; 1 mg/kg): 100% and 68% and 77% |
